Screens: PubChem, several laboratories
The list is not random: actives were taken first. Their share in the collection is about 4%.
Granule exo inh = lytic granule exocytosis inhibition; TALL-104 LAMP-1 surface exposure, flow cytometry; cells stimulated with thapsigargin and PMA; inhibition, % at 10 µM; 360,000 compounds, 0.66% hits; AID 651702;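 active = inhibition above about 55%, limit read from the data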
Mdm2-MdmX inh = disrupts the human Mdm2-MdmX interaction. O15151+Q00987. SaOS-2 split-luciferase Mdm2/MdmX complementation, luminescence. inhibition, % at 8 µM. 330,000 compounds, 3% hits. AID 485346;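 active = inhibition of at least 50% at 8 µM in the primary screen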
Target sequence (O15151 whole entry, looked up): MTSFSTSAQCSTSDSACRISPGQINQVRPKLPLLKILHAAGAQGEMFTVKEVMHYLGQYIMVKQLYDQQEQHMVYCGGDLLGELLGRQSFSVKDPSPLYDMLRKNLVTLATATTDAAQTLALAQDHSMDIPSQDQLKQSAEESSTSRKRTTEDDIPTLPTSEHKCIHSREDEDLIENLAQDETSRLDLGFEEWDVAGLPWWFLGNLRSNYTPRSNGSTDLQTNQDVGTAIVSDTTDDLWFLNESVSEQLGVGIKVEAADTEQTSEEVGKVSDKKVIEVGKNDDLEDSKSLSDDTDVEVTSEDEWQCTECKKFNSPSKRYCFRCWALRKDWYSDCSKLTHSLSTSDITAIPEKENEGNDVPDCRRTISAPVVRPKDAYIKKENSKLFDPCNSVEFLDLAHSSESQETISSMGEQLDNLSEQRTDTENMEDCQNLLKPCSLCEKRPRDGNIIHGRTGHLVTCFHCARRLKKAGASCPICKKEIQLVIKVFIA
Target sequence (Q00987 whole entry, looked up): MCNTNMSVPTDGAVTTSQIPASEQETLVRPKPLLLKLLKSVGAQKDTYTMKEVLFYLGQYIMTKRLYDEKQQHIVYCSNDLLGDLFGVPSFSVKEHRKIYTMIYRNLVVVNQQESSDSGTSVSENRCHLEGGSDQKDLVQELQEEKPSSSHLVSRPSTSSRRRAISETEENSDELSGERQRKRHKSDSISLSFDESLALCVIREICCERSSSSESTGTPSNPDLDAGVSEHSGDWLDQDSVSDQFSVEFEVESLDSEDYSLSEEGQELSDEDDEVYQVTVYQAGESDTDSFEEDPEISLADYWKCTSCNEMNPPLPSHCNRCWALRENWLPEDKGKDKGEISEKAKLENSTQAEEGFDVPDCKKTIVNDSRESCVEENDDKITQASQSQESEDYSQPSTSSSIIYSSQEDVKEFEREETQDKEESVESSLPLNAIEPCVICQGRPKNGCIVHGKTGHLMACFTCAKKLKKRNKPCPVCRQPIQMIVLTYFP
UPR CHOP act = apoptotic UPR (CHOP) activation. CHO-CHOP luciferase reporter, luminescence; percent of tunicamycin response over DMSO baseline. activation, % at 10 µM. 330,000 compounds, 0.34% hits;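 active = at 10 µM dose, activation of 40% or more, normalized to positive control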;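 also: 100% = tunicamycin at 10 µg/mL and 0% = DMSO alone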
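Dosing – one dose, 10 µM in 0.5% DMSO · System – CHO-CHOP cells, stable luciferase reporter of PERK-eIF2a-CHOP signalling · Input – 500 cells/well · Control set – tunicamycin 10 µg/mL final as positive, DMSO-only wells as negative · Timing – 6 h compound treatment, 37 °C · Measure – % activation vs tunicamycin · Technique – luminescence read with Steady-Glo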
XBP1 UPR activ = adaptive UPR (XBP1) activation; AID 463104; CHO-XBP1 luciferase reporter, IRE1-XBP1 UPR activation, luminescence; percent of tunicamycin response, DMSO as zero; 330,000 compounds, 0.33% hits; activation, % at 20 µM;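 active = versus positive control, 20 µM dose yields 30% or more activation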;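 also: 100% = tunicamycin at 10 µg/mL and 0% = DMSO only wells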
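Material: CHO-XBP1 cells stably carrying IRE1-XBP1-driven luciferase reporter | Medium: F12 with 10% serum | Compound dosing: 20 µM single concentration, DMSO 1% | Incubation: Overnight seeding at 37 °C, 6 h compound treatment at 37 °C | Detection: Steady-Glo luminescence read | Read-out basis: % activation of reporter signal versus tunicamycin and DMSO controls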
ABHD5 PLIN5 PPI = ABHD5-PLIN5 protein interaction inhibition; AID 602281; inhibition, % at 4 µM; Q00G26+Q8WTS1; 360,000 compounds, 0.78% hits; Split G. princeps luciferase complementation, luminescence, 4 h;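 active = inhibition above the mean inhibition across every tested compound plus 3 SD, cut at about 22% in these data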;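 also: 0% = DMSO only wells and the 100% control is not disclosed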
Mdm2 MdmX conf = confirmation of human Mdm2/MdmX interaction inhibitors; Mdm2-MdmX binding, luminescent assay; 10,000 compounds, 55% hits; inhibition, % at 8 µM; shares compounds with Mdm2-MdmX inh; in the data active = inhibition above about 40%
Full FLuc ctr = inhibits full-length luciferase, flagging false Mdm2/MdmX hits; SaOS-2 full-length luciferase counterscreen, luminescence; shares compounds with Mdm2-MdmX inh; inhibition, % at 8 µM; 6,200 compounds, 77% hits;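 active = mean inhibition at 8 µM reaching about 37%, which flags the compound as non-specific, limit read from the data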;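 also: p53-null SaOS-2 cells with luciferase driven by a doxycycline-inducible promoter; compound on cells about two nights before reading with doxycycline added after day one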
* = called active by the depositor; . = not tested or not shown.

SMILES | Granule exo inh | Mdm2-MdmX inh | UPR CHOP act | XBP1 UPR activ | ABHD5 PLIN5 PPI | Mdm2 MdmX conf | Full FLuc ctr
O=C(NCC1CCCO1)c1ccc2c(=O)n(Cc3cccc(Br)c3)c(=S)[nH]c2c1 (stereo not given) | 0 | 58* | -1 | 5 | -6 | 30 | .
Cc1ccc(S(=O)(=O)N(CC(=O)O)Cc2ccco2)cc1 | 2 | -13 | 0 | 0 | 2 | . | .
c1ccc2c(c1)-c1ccccc1C2N1CCOCC1 | 1 | . | . | . | -2 | . | .
CCCCN1C(=O)C(O)(CC(=O)c2ccco2)c2cc(Br)ccc21 (stereo not given) | 4 | 65* | 0 | 3 | -2 | 51* | 75*
CN(C)/C=C/C(=O)c1ccc2noc(-c3ccccc3)c2c1 | 6 | 51* | -1 | 2 | 5 | 34 | .
CN=c1scc(-c2ccccc2Br)n1/N=C/c1ccc[nH]1 | . | 60* | -1 | -7 | . | 69* | 143*
O=C(NNC(=O)c1cccc(Cl)c1)NNC(=O)c1cccc(Cl)c1 | 8 | 18 | 1 | -1 | -1 | . | .
Cn1c(=O)c(C(=O)Nc2ccccc2S(N)(=O)=O)c(O)c2ccccc21 | -6 | -16 | 1 | 0 | 5 | . | .
Cc1ccccc1N1CCN(CCN2C(=O)CC(=C3c4ccccc4-c4ccccc43)C2=O)CC1 | -1 | 1 | 0 | 1 | 7 | . | .
Cc1cc(/C=N/NC(=O)c2cccc([N+](=O)[O-])c2)c(C)n1-c1ccc(Cl)cc1Cl | -6 | 50* | -1 | 4 | -10 | 35 | .
COc1ccc(/C=C/C(=O)Nc2ccc(OC)nc2)cc1 | -6 | 8 | 3 | 0 | -5 | . | .
C=CC[C@@H](CC(=O)N[C@@H](CO)Cc1ccccc1)C(=O)N[C@H](COC(=O)[C@@H](CC=C)Cc1ccc(F)cc1)Cc1ccccc1 | 6 | 53* | 1 | -2 | -11 | 35 | 55*
Cc1cccc2nc(-c3ccco3)c(Nc3ccc4c(c3)OCO4)n12 | -8 | -5 | 0 | 1 | 4 | . | .
Cn1c(=O)cc(OCCCC(=O)NCc2ccc(F)cc2Cl)c2ccccc21 | 6 | 57* | 0 | 1 | -4 | 20 | .
CCOC(=O)c1sc(N=NC2=C(O)CCCC2=O)c(C(=O)OCC)c1C | -2 | 6 | 3 | 4 | -2 | . | .
CN(C)C=NC(=O)c1[nH]c2ccc(Cl)cc2c1-c1ccccc1 | -13 | 80* | 10 | 5 | -3 | 35 | .
COc1cccc(-c2nnc(SC(C(=O)c3c[nH]c4ccccc34)c3ccccc3)n2C)c1 (stereo not given) | 4 | 56* | -2 | -1 | 6 | 36 | .
N#Cc1cc2cc3c(cc2nc1SCC(=O)N1CCOCC1)OCCO3 | -4 | 84* | -3 | -8 | 1 | 88* | 81*
O=C(CCc1ccccc1)NCC(c1ccco1)N1CCc2ccccc21 (stereo not given) | 0 | 53* | 2 | 5 | -1 | 76* | 66*
COc1cc2c(cc1O)[C@@H]1Cc3cc(OC)c(OC)cc3C(C2)N1C | -3 | -5 | -1 | 0 | -3 | . | .
O=C(Nc1ccc2oc(=O)ccc2c1)c1ccc(-c2ccccc2[N+](=O)[O-])o1 | 13 | 62* | 6 | 9 | -1 | -8 | .
CN=c1nc(-c2ccccc2)n(-c2ccccc2)s1 | 15 | -2 | 1 | -2 | -3 | . | .
CCCCNc1c(-c2ccc(OC)c(Sc3ccc(OC)cc3)c2)nc2ccccn12 | 4 | 94* | 4 | -7 | -2 | 40 | 65*
COC(=O)c1ccc(OCC(O)CN2CCOCC2)cc1 (stereo not given) | -2 | 10 | -1 | -4 | 0 | . | .
COc1ccc(Nc2oc(COc3ccccc3F)nc2C#N)cc1 | 2 | -13 | 7 | -2 | -2 | . | .
SMILES | Granule exo inh | Mdm2-MdmX inh | UPR CHOP act | XBP1 UPR activ | ABHD5 PLIN5 PPI | Mdm2 MdmX conf | Full FLuc ctr
CCC(=O)NC(c1ccc(Cl)cc1Cl)c1ccc2cccnc2c1O (stereo not given) | 6 | 78* | 1 | 3 | 9 | 87* | 20
CC(=O)Nc1ccc(S(=O)(=O)NCCc2ccc3c(c2)OCCO3)cc1 | 14 | . | . | . | -5 | . | .
Cc1nc(N)c(C#N)c(-c2cccnc2)c1-c1ccccc1 | 0 | 56* | 0 | 4 | -3 | 42* | 56*
O=C(NCCCN1CCOCC1)/C(=C/c1ccc(-c2cccc([N+](=O)[O-])c2)o1)NC(=O)c1ccccc1 | 13 | . | . | . | -3 | . | .
Cc1cccc(NC(=O)CSc2nc3ccccc3nc2N2CCCCC2)c1 | 5 | 96* | 1 | -3 | -5 | 44* | 102*
CCc1ccc(C(O)(CC(C)C)C(CN2CCOCC2)c2ccccc2)cc1 (stereo not given) | -5 | 83* | -1 | 2 | -11 | 85* | 27
OCCNCC(O)Cn1c2ccccc2c2ccccc21 (stereo not given) | 4 | 17 | 1 | 0 | -4 | . | .
FC(F)(F)c1cc(CO[C@@H]2CCCN[C@@H]2c2ccccc2)cc(C(F)(F)F)c1 | 22 | 59* | 0 | -8 | 4 | 30 | .
COc1ccc(C=CC(=O)c2ccc(OC)c(OC)c2)cc1O | -10 | . | . | . | 15 | . | .
CCCNc1nc2c(c(=O)[nH]c(=O)n2C)n1Cc1cccc(Br)c1 | -1 | 66* | 1 | 2 | -3 | 35 | .
CCc1ccc(NC(=O)CSc2nc3n[nH]c(C)c3c(=N)n2-c2cccc(OC)c2)cc1 | 0 | 66* | 11 | 14 | -3 | 56* | 61*
Cc1ccc(-c2nnc(-c3ccccc3Br)o2)cc1 | -10 | -236 | 4 | -9 | -6 | . | .
CCC(=O)N1c2ccccc2C(N(C(C)=O)c2ccccc2)CC1C (stereo not given) | -1 | 54* | 1 | 0 | -7 | 24 | .
O=C(N/N=C/c1coc2ccccc2c1=O)c1cn(-c2ccccc2)nc1-c1ccccc1 | -3 | 18 | 2 | -3 | 3 | . | .
Cc1cccc(NC(=S)N(CCCN2CCCC2)Cc2cccn2Cc2ccc(Cl)cc2)c1 | 12 | 54* | 4 | 0 | 16 | 37 | 23
COc1ccc(-c2[nH]ncc2-c2ccc3c(c2)OCCO3)c(O)c1 | -13 | 84* | -3 | -2 | -2 | 90* | 52*
Cc1ccc(NC(=O)c2c(C)noc2-c2snnc2C)cc1 | -8 | 2 | 2 | -1 | 6 | . | .
COc1ccc(-c2c(-c3cc(OC)cc(OC)c3)n(C)c3ccc(-c4ccc(SC)cc4)cc23)cc1 | 47 | 8 | 6 | 3 | -5 | . | .
COc1cccc(N2CCN(C(=O)c3[nH]c(C)c(C(C)=O)c3C)CC2)c1 | -4 | 54* | 1 | 0 | 0 | 68* | 42*
NCCSC1CC(=O)N(Cc2ccc(F)cc2)C1=O (stereo not given) | 0 | 27 | 2 | -1 | 0 | . | .
CCN(CC)CCOC(=O)c1c(C)n(C)c2ccc(OC)cc12 | 2 | 33 | -5 | -3 | -2 | . | .
